Published values gathered from unrelated publications.
Each line is one published result; the experiments were not run side by side.
Target: NUAK family SNF1-like kinase 1 (NUAK1, Homo sapiens, UniProt O60285)
Sequence (O60285 1-661, as in one of the studies): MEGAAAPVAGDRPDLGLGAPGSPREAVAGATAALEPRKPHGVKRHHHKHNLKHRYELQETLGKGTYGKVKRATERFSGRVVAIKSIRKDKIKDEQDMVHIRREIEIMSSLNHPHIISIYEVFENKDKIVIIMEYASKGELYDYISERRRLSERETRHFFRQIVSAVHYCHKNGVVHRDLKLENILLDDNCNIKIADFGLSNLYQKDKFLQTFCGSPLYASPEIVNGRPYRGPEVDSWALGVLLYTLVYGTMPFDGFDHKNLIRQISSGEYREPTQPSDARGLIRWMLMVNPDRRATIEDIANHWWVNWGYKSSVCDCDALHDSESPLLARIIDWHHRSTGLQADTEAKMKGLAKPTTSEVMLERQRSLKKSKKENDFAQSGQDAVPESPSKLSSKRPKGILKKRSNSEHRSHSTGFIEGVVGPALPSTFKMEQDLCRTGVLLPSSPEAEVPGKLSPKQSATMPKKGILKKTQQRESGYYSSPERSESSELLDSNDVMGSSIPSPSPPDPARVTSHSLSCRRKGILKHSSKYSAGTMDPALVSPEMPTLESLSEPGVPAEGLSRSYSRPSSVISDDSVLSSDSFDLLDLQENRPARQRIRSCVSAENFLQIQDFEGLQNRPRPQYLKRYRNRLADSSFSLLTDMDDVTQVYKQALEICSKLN

Compound | observed | mode | method | concentration | endpoint | result
N#Cc1ccc(Nc2ccc3[nH]c(=O)[nH]c3c2)c(Cl)c1 | cell-free assay | – | competition with immobilised ligand | 1 µM | remaining binding | 100%
CN1CCc2cc(Nc3ncc(C4CC4)c(NCCCNC(=O)C4CCC4)n3)ccc2C1 | enzyme activity | inhibitor | radiometric | 1 µM | remaining activity | 6%
CNC(=O)c1cc(Oc2ccc(NC(=O)Nc3ccc(Cl)c(C(F)(F)F)c3)cc2)ccn1 | enzyme activity | inhibitor | – | 10 µM | inhibition | 2%
O=C1Nc2ccc(Cl)cc2C1=Cc1cc(Cl)c(O)c(Cl)c1 | cell-free assay | – | – | 0.5 µM | remaining signal | 72.5%
Cc1nn(CC(F)(F)F)cc1Nc1nccc(NCc2ccc(S(N)(=O)=O)cc2)n1 | enzyme activity | inhibitor | radiometric | 1 µM | remaining activity | 94%
O=C1NC(c2ccccn2)Sc2ccccc21 (centres unmarked) | cell-free assay | – | competition with immobilised ligand | 1 µM | remaining binding | 95%
c1cc(CN2CCOCC2)cc(Nc2ncc(C3CC3)c(NCCc3c[nH]cn3)n2)c1 | enzyme activity | inhibitor | radiometric | 1 µM | remaining activity | 6%
CCCS(=O)(=O)Nc1ccc(F)c(C(=O)c2c[nH]c3ncc(-c4ccc(Cl)cc4)cc23)c1F | enzyme activity | inhibitor | – | 1 µM | inhibition | < 20%
COc1ccc2c(c1)O[C@@H](c1ccc(OC)c(OC)c1)C[C@H]2NC(=O)C1(c2ccc3c(c2)OC(F)(F)O3)CC1 | cell-free assay | – | competition with immobilised ligand | 1 µM | remaining binding | 86%
NS(=O)(=O)c1ccc(CNc2nc(Nc3cccc(CN4CCOCC4)c3)ncc2Br)cc1 | enzyme activity | inhibitor | radiometric | 1 µM | remaining activity | 23%
FC(F)c1nc2ccccc2n1-c1nc(N2CCOCC2)nc(N2CCOCC2)n1 | enzyme activity | inhibitor | – | 10 µM | remaining activity | 90%
CNCc1ccccc1-c1csc([C@@H](C)Nc2nc(C)nc3cc(OC)c(OC)cc23)c1 | cell-free assay | – | competition with immobilised ligand | 1 µM | remaining binding | 97%
O=C(Nc1cnn(-c2csc(C(=O)NC3COC3)c2)c1)Nc1c(F)cccc1Cl | enzyme activity | inhibitor | – | 5 µM | remaining activity | 95.2%
CCc1ccccc1C(=O)Nc1n[nH]c2c(C)c(F)c(C3C(C#N)=C(C)N(C)C(C)=C3C#N)cc12 | cell-free assay | – | competition with immobilised ligand | 1 µM | remaining binding | 33%
Cc1nn(CC(F)(F)F)cc1Nc1ncc(Br)c(NCCc2cnc[nH]2)n1 | enzyme activity | inhibitor | radiometric | 1 µM | remaining activity | 13%
COc1cc(/C=C/C(=O)CC(=O)/C=C/c2ccc(O)c(OC)c2)ccc1O | enzyme activity | inhibitor | – | 1 µM | activity vs control | 55%
CN(C)C(=O)Cn1cc(-c2nc(C3(c4ccc(-c5cnc(N)nc5)cc4)CC3)no2)cn1 | cell-free assay | – | competition with immobilised ligand | 1 µM | remaining binding | 82%
NS(=O)(=O)c1ccc(CNc2ccnc(Nc3cccc(NC(=O)N4CCCC4)c3)n2)cc1 | enzyme activity | inhibitor | radiometric | 1 µM | remaining activity | 78%
N#CCCc1ccc2c(c1)-c1[nH]c3ccc([N+](=O)[O-])cc3c1CC(=O)N2 | cell-free assay | – | – | 0.5 µM | remaining signal | 14.1%
Cc1nn(CC(F)(F)F)cc1Nc1ncc(C2CC2)c(NCCc2c[nH]cn2)n1 | enzyme activity | inhibitor | radiometric | 1 µM | remaining activity | 73%
CN(C(=O)c1ccccc1)c1cc(N(C)c2ccc3c(c2)CCc2ccc(C(=O)NCCN4CCOCC4)cc2C3=O)ccc1F | cell-free assay | – | competition with immobilised ligand | 1 µM | remaining binding | 100%
CCN(CC)CCNC(=O)c1c(C)[nH]c(/C=C2\C(=O)Nc3ccc(F)cc32)c1C | cell-free assay | – | – | 0.5 µM | remaining signal | 2.75%
c1cc(CN2CCOCC2)cc(Nc2nccc(NCCc3cnc[nH]3)n2)c1 | enzyme activity | inhibitor | radiometric | 1 µM | remaining activity | 14%
CN([C@@H]1CCc2c(CC(=O)O)c3ccccc3n2C1)S(=O)(=O)c1ccc(F)cc1 | cell-free assay | – | competition with immobilised ligand | 1 µM | remaining binding | 100%
Cc1ccc(Nc2nccc(N(C)c3ccc4c(C)n(C)nc4c3)n2)cc1S(N)(=O)=O | enzyme activity | inhibitor | – | 0.3 µM | inhibition | 14%
CN(C)C1CCN(CC#Cc2nn(C3CCCC3)c3nc(NCc4ccccc4)ncc23)C1 (centres unmarked) | enzyme activity | inhibitor | FRET | 1 µM | inhibition | 10%
